assay: Inhibition of rabbit liver guanase assessed as inhibition of guanine hydrolysis by Lineweaver-Burk plot method; parameters: species or system Oryctolagus cuniculus
How it was run: (§1)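 Rabbit liver guanase (ammonium sulfate suspension, diluted to 0.1278 U/mL; 0.0077 units per assay) in 0.05 M Tris-HCl pH 7.4, 25°C, 1.0 mL final volume. Guanine 5–40 µM (5–6 levels) at fixed inhibitor 10, 20 or 30 µM (DMSO or methanol stocks). Initial rate from absorbance decrease at 245 nm, mean of two data sets; Ki from Lineweaver-Burk plots.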

| Ki [µM] | SMILES |
| --- | --- |
| 43.8 | CCOC1CNC(=O)c2c(ncn2Cc2ccc(OC)cc2)N1Cc1ccccc1 (stereo unspecified) |
| 2.5 | O=C1NC(O)CNc2nc[nH]c21 (stereo unspecified) [AZEPINOMYCIN] |
| 8.8 | COC1CNC(=O)c2nc[nH]c2N1Cc1ccccc1 (stereo unspecified) |
| 21 | COc1ccc(Cn2cnc3c2NC(OC)CNC3=O)cc1 (stereo unspecified) |
| 33.4 | CCOC1CNC(=O)c2ncn(Cc3ccc(OC)cc3)c2N1 (stereo unspecified) |
| 47.5 | COc1ccc(Cn2cnc3c2C(=O)NCC(OC)N3)cc1 (stereo unspecified) |
| 39.7 | COC1CNC(=O)c2ncn(Cc3ccc(F)cc3)c2N1 (stereo unspecified) |
| 26.5 | COc1ccc(Cn2cnc3c2C(=O)NCC(OC)N3Cc2ccccc2)cc1 (stereo unspecified) |

assay: Competitive reversible inhibition of rabbit liver guanase assessed as inhibition of guanine hydrolysis by Lineweaver-Burk plot method; parameters: species or system Oryctolagus cuniculus; how it was run: as §1

| Ki [µM] | SMILES |
| --- | --- |
| 54 | CCCCOC1CNC(=O)c2ncn(Cc3ccccc3)c2N1 (stereo unspecified) |
| 47 | CCOC1CNC(=O)c2ncn(Cc3ccccc3)c2N1 (stereo unspecified) |
| 40 | COC1CNC(=O)c2ncn(Cc3ccccc3)c2N1 (stereo unspecified) |
